Source: PubChem BioAssay
DDE Tn6 FP inh: DD(E)-Tn6 binding inhibition, primary FP screen. 370,000 compounds, 0.21% hits. P02675. inhibition, % at 8.3 µM. Fibrin DD(E) TRITC-Tn6 fluorescence polarization displacement;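 active = inhibition above a per-campaign cutoff: mean of compounds within control limits plus 3 SD, cut at about 15% in these data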
Tn7 DDE FP: disrupts Tn7 cyclic peptide binding to fibrin D-Dimer-E complex; FP displacement of FITC-Tn7 peptide from fibrin DD(E); 0% = median of compound wells per plate; inhibition, % at 8.3 µM; 370,000 compounds, 0.13% hits;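 active = inhibition above the mean of compounds falling within the control limits plus 3 SD of them, cut at about 14% in these data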
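Test system: human clot-derived fibrin DD(E) complex / Quantity: 2 µM final DD(E) protein / Incubation: 10 min plus 3 h, room temperature / Measured by: fluorescence polarization / Benchmarks: high control of 10 µM Aha-Tn7 peptide / Replicates: singlicate testing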
UHRF1 MBD2 ctr: human UHRF1 methylated DNA binding inhibitors. 370,000 compounds, 0.75% hits. inhibition, % at 4.4 µM. Q96T88. AID 687016. UHRF1 binding to methylated oligo, TR-FRET; in the data active = inhibition above about 21%;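 note: UHRF1 SRA domain binding a hemimethylated CpG hairpin DNA probe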
TDP2 inh: TDP2 (human) inhibition, absorbance primary screen; 370,000 compounds, 0.34% hits; recombinant TDP2, T5PNP hydrolysis, p-nitrophenol absorbance 415 nm; inhibition, % at 12.8 µM; O95551;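 active = inhibition above the mean of all tested compounds plus 3 SD, set per campaign, cut at about 25% in these data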
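Evaluation: % inhibition relative to enzyme-containing and enzyme-free wells. Material: recombinant human TDP2. Benchmarks: enzyme-free and DMSO wells. Timing: enzyme reaction with compound for 2 h at 37 °C. Compound dosing: 12.8 µM only. Measured by: p-Nitrophenol epi absorbance. Reagent: T5PNP substrate at 5 mM, a TopII-DNA adduct mimic. Replication: single well per compound.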
MBD2 inh: inhibitors of human MBD2 binding to methylated oligonucleotide; 370,000 compounds, 0.31% hits; inhibition, % at 4.4 µM; TR-FRET; Q9UBB5; in the data active = inhibition above about 13%
Target sequence (Q9UBB5 whole entry, looked up): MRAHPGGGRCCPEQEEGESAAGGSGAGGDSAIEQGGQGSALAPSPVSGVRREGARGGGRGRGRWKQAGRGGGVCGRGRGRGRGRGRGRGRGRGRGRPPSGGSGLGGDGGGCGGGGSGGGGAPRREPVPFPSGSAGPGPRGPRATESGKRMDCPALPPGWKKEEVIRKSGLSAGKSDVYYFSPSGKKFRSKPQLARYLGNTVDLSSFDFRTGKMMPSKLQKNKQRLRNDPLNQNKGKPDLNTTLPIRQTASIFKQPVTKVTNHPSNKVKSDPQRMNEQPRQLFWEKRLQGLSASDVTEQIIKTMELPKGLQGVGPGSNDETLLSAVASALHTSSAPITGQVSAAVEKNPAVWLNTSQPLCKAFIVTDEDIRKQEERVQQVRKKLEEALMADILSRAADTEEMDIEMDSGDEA
LEDGF integ inh: blocks HIV-1 LEDGF/p75-dependent DNA integration. inhibition, % at 3.7 µM. 370,000 compounds, 0.64% hits. TR-FRET IN-LEDGF/p75 DNA integration, Eu/Cy5;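 active = inhibition above the screen-wide mean plus 3 SD, cut at about 13% in these data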;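 note: signal is the Cy5 over europium emission ratio at 671 and 618 nm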
Of the large screens only hits and unclear results are named; the others gave an inactive call. Only some compounds are listed: those with a hit (about 1.9% of all), similar ones and a draw of the others.

COc1cc(-n2nc(C)c3c2OC(N)=C(C#N)C3c2ccccc2)c(Cl)c(Br)c1O (centres undefined)	TDP2 inh 48.5
Cn1cnnc1SCC(=O)Nc1sc2c(c1C(N)=O)CCC2	UHRF1 MBD2 ctr 25
Cc1ccc(CN2CCCCC(NC(=O)c3ccc(F)c(F)c3)C2=O)cc1 (centres undefined)	none
COCCNc1nc(SC)nc2sc3c(c12)CCN(C)C3	none
COc1ccc(NC(=O)NS(=O)(=O)c2ccc(C)cc2)cn1	Tn7 DDE FP 48.0
CCc1noc2cc(-c3ccccc3)n(C)c(=O)c12	none
Cc1ccc(NC(=O)COC(=O)c2ccc3ncsc3c2)c(C)c1	UHRF1 MBD2 ctr 21.6
CCOC(=O)/C(=C\Nc1cccc(OCc2ccccc2)c1)NC(=O)c1ccccc1	none
O=C(CN1C(=O)/C(=C\c2ccco2)SC1=S)Nc1ccc(O)cc1C(=O)O	UHRF1 MBD2 ctr 86.6, MBD2 inh 26.7, LEDGF integ inh 62.5
Cc1cc(C)n2nc(C(=O)Nc3ccn(Cc4ccccc4C)n3)cc2n1	UHRF1 MBD2 ctr 23
COC(=O)c1ccc(NCc2c(O)ccc(O)c2Br)cc1Cl	LEDGF integ inh 15
O=C(NCc1ccc2c(c1)OCO2)C(=O)NCC1OCCN1S(=O)(=O)c1ccc(Br)cc1 (centres undefined)	none
CC(C)N1CCc2c(sc(NC(=S)NC(=O)c3ccccc3)c2C#N)C1	MBD2 inh 20.8
CCC(C)[C@H](NC(=O)[C@H](Cc1ccccc1)NC(=O)OC(C)(C)C)C(=O)NCc1ccccc1Br (some centres undefined)	none
COc1cccc(C(=O)Nc2ccccc2-c2ccccc2)c1	UHRF1 MBD2 ctr 22
Cc1ccccc1NC(=O)COC(=O)CCc1nc2ccccc2c(=O)[nH]1	none
Cn1ccnc1C(=O)c1cc(SCC(=O)NCc2ccccc2)nc2ccccc12	UHRF1 MBD2 ctr 26.1
Cc1ccccc1-c1ccc2c(c1)[C@@H]1C[C@H]3[C@@H](CN1CC2)[C@H](C)OC(C1CCCCC1)N3C (some centres undefined)	none
COCCCN1C(=O)[C@H](CC(=O)NCc2ccc(C)o2)[C@]2(C(=O)OC)CCCCC=C12	none
CCn1nc(C)c(NC(=O)c2ccc(Cl)cc2)c1C	UHRF1 MBD2 ctr 27
CC1(C)CC[C@]2(C(=O)O[C@@H]3OC(CO)[C@@H](O)[C@H](O)[C@H]3O)CC[C@]3(C)C(=CCC4[C@@]5(C)CC[C@H](O[C@@H]6OC(C(=O)O)[C@@H](O)[C@H](O)[C@H]6O)C(C)(C)C5CC[C@]43C)[C@@H]2C1 (some centres undefined)	LEDGF integ inh 16
O=C(NCc1ccccc1)[C@H]1CCCN1C(=O)[C@H]1CCCN1C(=O)c1ccccc1	none
Cc1nnc(N2C(=O)C(=O)/C(=C(/O)c3ccc4c(c3)OCCO4)C2c2ccc(F)cc2)s1 (centres undefined)	none
COC(=O)c1cc2c(c3c4cc(F)ccc4n(S(=O)(=O)c4ccc(OC)cc4)c13)C(=O)N(C)C2	none
COC(=O)[C@]12C[C@H](CC(=O)N3CCCCC3)C(=O)N(Cc3cccc4ccccc34)C1=C[C@H](C(C)C)O[C@@H]2C1CC1	none
Fc1cccc(Cc2c(-c3ccccc3)nc3c4ccccc4ccn23)c1	UHRF1 MBD2 ctr 21
Cn1c(=O)c2[nH]c(SCC(=O)NCCc3ccc(F)cc3)nc2n(C)c1=O	none
CC1=NN(c2ccc(C(=O)O)c(N)c2)C(=O)C1	UHRF1 MBD2 ctr 27.8, LEDGF integ inh 30.6
Clc1ccc(OCc2nnc(-c3ccccc3Br)o2)c(Cl)c1	DDE Tn6 FP inh 42.0
C=CCN1[C@H](C#N)[C@@H](c2ccc(Br)cc2)[C@H]1CO	none
Cc1oc(CC(C)C)cc1C(N)=O	UHRF1 MBD2 ctr 26
O=[n+]1c2c(n([O-])c3cc(F)c(N4CCCC4)cc31)CCCC2	none
CCCN1CCc2c(sc(NC(=S)NC(=O)c3ccccc3)c2C#N)C1	MBD2 inh 15.2
COC(=O)c1ccc(CSc2nc(-c3ccccc3)cs2)o1	UHRF1 MBD2 ctr 21
O=C(CCc1ccccc1-c1ccccc1CCNC(=O)c1cccc(F)c1)NCc1ccccc1	none
